# ChEMBL document CHEMBL1134552, “Synthesis of cytotoxic 6E-hydroximino-4-ene steroids: structure/activity studies” (J Med Chem, 2001)
# Assays:
# Assay type in all cases: functional, cell-based
# P388 = experiment: In vitro antitumor activity against P-388 tumor cells.; conditions: Mus musculus
# How it was run: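 P-388 lymphoid neoplasm from DBA/2 mouse, grown in suspension in EMEM/neaa with 5% FCS. Seeded at 1×10^4 cells per well in 1 mL medium holding a range of sample concentrations, with drug-free controls, duplicate wells. Incubated 3 days at 37 °C, 5% CO2, 98% humidity. Cells counted by Coulter counter; IC50 read from dose–response curves of % growth versus untreated cultures.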
# HT-29 = experiment: In vitro antitumor activity against HT-29 tumor cells.; conditions: Homo sapiens
# How it was run: (§1)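 Adherent lines (human lung A-549, colon HT-29, MEL-28) grown in EMEM/neaa with 5% FCS. Cells plated at 1×10^4 per well in 1 mL medium containing graded sample concentrations, with drug-free growth controls, in duplicate. Incubated 3 days at 37 °C, 5% CO2. Stained with 0.1% crystal violet, or trypsinized and Coulter-counted. IC50 taken from dose–response curves of growth relative to controls.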
# A549 = experiment: In vitro antitumor activity against A-549 tumor cells.; conditions: Homo sapiens; how it was run: as §1
# SK-MEL-28 = experiment: In vitro antitumor activity against MEL-28 tumor cells.; conditions: Homo sapiens; how it was run: as §1
Structure (SMILES),IC50 (P388) [µg/mL],IC50 (HT-29) [µg/mL],IC50 (A549) [µg/mL],IC50 (SK-MEL-28) [µg/mL]
CC(C)CCCC(C)[C@H]1CCC2C3C/C(=N\O)C4=CC=CC[C@]4(C)C3CC[C@@]21C (stereo partly specified),5,5,5,5
CC(C)CCCC(C)[C@H]1CCC2C3C/C(=N\O)C4=CC(=O)C(O)=C[C@]4(C)C3CC[C@@]21C (stereo partly specified),0.5,0.25,0.125,0.125
C[C@]12CCC(=O)C=C1/C(=N/O)CC1C2CC[C@@]2(C)C1CC[C@@H]2O (stereo partly specified),5,5,5,5
C[C@]12CCC(=O)C=C1/C(=N/O)CC1C2CC[C@]2(C)C(=O)CCC12 (stereo partly specified),5,5,5,5
CC(C)CCCC(C)[C@H]1CCC2C3C/C(=N\O)C4=CC(=O)CC[C@]4(C)C3CC[C@@]21C (stereo partly specified),1.25,1.25,1.25,2.5
C[C@@]12CCCC1C1C/C(=N\O)C3=CC(=O)CC[C@]3(C)C1CC2 (stereo partly specified),5,5,5,5

# Other lines, results leading:
IC50 (P388) [µg/mL],IC50 (HT-29) [µg/mL],IC50 (A549) [µg/mL],IC50 (SK-MEL-28) [µg/mL],Structure (SMILES)
0.25,0.25,0.125,0.125,CC(C)CCCC(C)[C@H]1CCC2C3C/C(=N\O)C4=CC(=O)[C@H](O)C[C@]4(C)C3CC[C@@]21C (stereo partly specified)
0.25,0.25,0.125,0.125,CC(C)CCCC(C)[C@H]1CCC2C3C/C(=N\O)C4=CC(=O)[C@@H](O)C[C@]4(C)C3CC[C@@]21C (stereo partly specified)
10,10,10,10,CC(C)CCC[C@@H](C)C1CCC2C3C/C(=N\O)C4=C[C@@H](O)CC[C@]4(C)C3CC[C@@]21C (stereo partly specified)
1.25,1.25,1.25,1.25,CC(C)CCCC(C)[C@H]1CCC2C3C/C(=N\O)C4=C[C@@H](O)[C@@H](O)C[C@]4(C)C3CC[C@@]21C (stereo partly specified)
1.25,1.25,1.25,1.25,CC(C)CCCC(C)[C@H]1CCC2C3C/C(=N\O)C4=C[C@H](O)[C@H](O)C[C@]4(C)C3CC[C@@]21C (stereo partly specified)
5,5,5,5,CC(C)[C@H](C)[C@@]1(C)C[C@@H]1[C@@H](C)C1CCC2C3C/C(=N\O)C4=CC(=O)CC[C@]4(C)C3CC[C@@]21C (stereo partly specified)
10,10,10,10,CC[C@H](CCC(C)[C@H]1CCC2C3C/C(=N\O)C4=CC(=O)CC[C@]4(C)C3CC[C@@]21C)C(C)C (stereo partly specified)
10,10,10,10,CC(C)[C@H](C)[C@@]1(C)C[C@@H]1[C@@H](C)C1CCC2C3C/C(=N\O)C4=C[C@@H](O)CC[C@]4(C)C3CC[C@@]21C (stereo partly specified)
